Measured values collected from several papers.
Each line is one published result; the experiments were not run side by side.
Target: Serine/threonine-protein kinase PAK 1 (PAK1, Homo sapiens, UniProt Q13153)

SMILES | assay | setting | quantity | value
CC(C)(O)[C@H]1CC[C@H](Nc2ccc3ncc(-c4cccc(C(F)(F)F)c4)n3n2)CC1 | enzyme activity, inhibitor | 1 µM | remaining activity | 92.7%
O=C(Nc1cnn(-c2csc(C(=O)NC3COC3)c2)c1)Nc1ccccc1Cl | enzyme activity, inhibitor | 5 µM | remaining activity | 106%
Oc1ccc(-c2nc(-c3ccncc3)c(-c3ccc(F)cc3)[nH]2)cc1 | cell-free assay | 0.5 µM | remaining signal | 97.3%
Cc1cc(NC(=O)c2cccc3cc(-c4cccc5[nH]nc(N)c45)ccc23)ccc1F | enzyme activity, inhibitor | 0.1 µM | activity vs control | 94%
CS(=O)(=O)NCC[C@H](NC(=O)c1cncc2c1cnn2-c1ccc(F)cc1)c1ccnc(S(C)(=O)=O)c1 | cell-free assay, competition with immobilised ligand | 1 µM | remaining binding | 88%
O=S(=O)(Nc1cc(Sc2ncn[nH]2)c(O)c2ccccc12)c1ccc(-c2ccccc2)cc1 | enzyme activity, inhibitor | 1 µM | remaining activity | ≥ 75%
CN(C)C1CCN(CC#Cc2nn(C3CCCC3)c3nc(NCc4ccccc4)ncc23)C1 (centres unmarked) | enzyme activity, inhibitor, FRET | 10 µM | inhibition | 1%
COc1cc2ncnc(Nc3ccc(Oc4ccccc4)c(C)c3C)c2cc1OC | enzyme activity, inhibitor | 1 µM | inhibition | 5%
CS(=O)(=O)N1CCCC(NC(=O)[C@H](CCC2CCCCC2)NC(=O)c2ccc(CNC(=O)c3cnc4ccccn34)cc2)C1 (some centres unmarked) | cell-free assay, competition with immobilised ligand | 0.1 µM | remaining binding | 82%
CS(=O)(=O)Nc1cccc(-c2csc(NC(=O)CSc3nc4nccnc4c(=O)n3CCc3ccccc3)n2)c1 | enzyme activity, inhibitor | 10 µM | inhibition | -2%
Cc1ccc(Nc2nccc(N(C)c3ccc4c(C)n(C)nc4c3)n2)cc1S(N)(=O)=O | cell-free assay, inhibitor | 0.5 µM | remaining signal | 89.1%
Nc1ncnc2occ(-c3ccc(NC(=O)Nc4cc(C(F)(F)F)ccc4F)cc3)c12 | cell-free assay, inhibitor | 20 µM | remaining signal | 41%
COc1ccc2c(c1)O[C@H](c1ccc(OC)c(OC)c1)C[C@@H]2NC(=O)C1(c2ccc3c(c2)OC(F)(F)O3)CC1 | cell-free assay, competition with immobilised ligand | 1 µM | remaining binding | 100%
CC(C)(C)c1nc2c(s1)c1nc(N)ncc1c1ccc(NS(=O)(=O)c3c(F)cccc3F)c(F)c12 | enzyme activity, inhibitor, radiometric | 1 µM | remaining activity | 93%
CCc1ccccc1C(=O)Nc1n[nH]c2c(C)c(F)c(C3C(C#N)=C(C)N(C)C(C)=C3C#N)cc12 | cell-free assay, competition with immobilised ligand | 1 µM | remaining binding | 82%
C=CC(=O)Nc1cc(Nc2nccc(Nc3cc(Cl)c(F)cc3C(C)(C)O)n2)c(OC)cc1N1CC[C@@H](N(C)C)C1 | enzyme activity, inhibitor | 1 µM | inhibition | -9%
CCOCCn1cc(C(=O)Nc2ccc(-n3nc(-c4cccnc4)cc3C(F)(F)F)cn2)ccc1=O | cell-free assay, competition with immobilised ligand | 1 µM | remaining binding | 96%
Cc1cnc(NC2CCOCC2)nc1-n1cnc(C(=O)NC(CN)c2cc(F)cc(Cl)c2)c1 (centres unmarked) | enzyme activity, inhibitor, radiometric | 1 µM | remaining activity | 51%
Cc1c(NC(=O)c2cc(C(N)=O)nc3cc(F)ccc23)c(C(F)(F)F)nn1Cc1ccc(C(C)(C)C)cc1 | cell-free assay, competition with immobilised ligand | 1 µM | remaining binding | 98%
N#CCCc1ccc2c(c1)-c1[nH]c3ccc([N+](=O)[O-])cc3c1CC(=O)N2 | cell-free assay | 0.5 µM | remaining signal | 52.1%
